The source of these data is ChEMBL document CHEMBL1149055, “Spiroquinazoline, a novel substance P inhibitor with a new carbon skeleton, isolated from Aspergillus flavipes” (J Nat Prod, 1994).

The source made the active and inactive calls. The calls are words filed in the database; no cut-off is given here.

For test [1], the target named is T1, Substance-P receptor (Homo sapiens, UniProt P25103). The experiment in a line: Displacement of [3H]substance P from NK1 receptor in human astrocytoma cells. Format: cell-based. Summed up:
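Whole human astrocytoma cells; inhibition of [³H]-SP binding reported as a Ki in μM.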

In test [2] the target is T1, Substance-P receptor. Nature of the test: Displacement of [3H]substance P from NK1 receptor in human astrocytoma cells at 200 uM. Format: cell-based.

T1 sequence (P25103 whole entry): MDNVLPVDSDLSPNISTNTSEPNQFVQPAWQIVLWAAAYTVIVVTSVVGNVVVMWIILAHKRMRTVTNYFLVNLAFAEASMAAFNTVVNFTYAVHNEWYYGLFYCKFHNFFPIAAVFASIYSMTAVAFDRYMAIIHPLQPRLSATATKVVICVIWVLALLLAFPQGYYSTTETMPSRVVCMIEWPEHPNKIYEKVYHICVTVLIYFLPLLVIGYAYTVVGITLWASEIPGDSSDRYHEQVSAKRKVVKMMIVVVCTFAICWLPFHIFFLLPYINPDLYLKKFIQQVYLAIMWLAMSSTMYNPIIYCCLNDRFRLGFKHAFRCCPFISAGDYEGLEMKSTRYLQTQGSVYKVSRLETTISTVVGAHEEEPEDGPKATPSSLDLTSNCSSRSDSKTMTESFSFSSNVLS

On to `C[C@@]12NC(=O)[C@@H](C[C@@]13c1ccccc1N1C(=O)CN[C@@H]13)n1c2nc2ccccc2c1=O` [SPIROQUINAZOLINE], for which, at Substance-P receptor [1], the affinity corresponds to a Ki of 95 µM.
Still for that read-out and setting: the value for `C=CC(C)(C)[C@@]12C[C@H]3C(=O)Nc4ccccc4C(=O)N3[C@@H]1N(C(C)=O)c1ccccc12` [ACYL ASZONALENIN] was 170 µM.
As for `O=C1N[C@@H](Cc2ccccc2)C(=O)N2CCC[C@@H]12`, the result on Substance-P receptor [2] was inactive.
Same read-out and setting: in the case of `O=C1N[C@@H](Cc2c[nH]c3ccccc23)C(=O)Nc2ccccc21` it was “inactive”; in that of `O=C1N[C@@H](Cc2ccc(O)cc2)C(=O)N2CCC[C@@H]12`, “inactive”.
The same measure, in the same setting: in the case of `CC(C)C[C@@H]1NC(=O)[C@@H]2CCCN2C1=O` it was “inactive”; in that of `CC(C)[C@@H]1NC(=O)[C@H]2CCCN2C1=O`, “inactive”.
On the same count and under the same terms, in the case of `CC(C)[C@@H]1NC(=O)[C@@H]2CCCN2C1=O` it was “inactive”; in that of `O=C(N[C@H](CO)Cc1ccccc1)c1ccccc1`, “inactive”.
`C[C@H]1N[C@H]2N(C1=O)c1ccccc1[C@@]21C[C@@H]2C(=O)N[C@](C)(O1)c1nc3ccccc3c(=O)n12`: the result on Substance-P receptor [2] was inactive.
The same measure, in the same setting: the value for `O=C1N[C@@H](Cc2ccccc2)C(=O)N2CCC[C@H]12` was “inactive”.
On the same count and under the same terms, the value for `O=C1N[C@@H](Cc2ccc(O)cc2)C(=O)N2CCC[C@H]12` was “inactive”.
